Experiments:
Beta-secretase 1 = Beta-secretase 1 (Homo sapiens, UniProt P56817); test: Inhibition of BACE1 (unknown origin) assessed as cleavage of amyloid precursor protein by beta-galactosidase enzyme complementation assay
[1] = biological target: T1, PXR (NR1I2); CYP3A4 gene expression (Homo sapiens, UniProt O75469); test: Activation of human PXR expressed in human DPX2 cells assessed as induction of CYP3A4 gene expression at 4 uM measured after 24 hrs by luciferase reporter gene assay relative to control; assay type: cell-based; conditions: DPX2 cells expressing human PXR, read-out: FC
T1 sequence (O75469 whole entry): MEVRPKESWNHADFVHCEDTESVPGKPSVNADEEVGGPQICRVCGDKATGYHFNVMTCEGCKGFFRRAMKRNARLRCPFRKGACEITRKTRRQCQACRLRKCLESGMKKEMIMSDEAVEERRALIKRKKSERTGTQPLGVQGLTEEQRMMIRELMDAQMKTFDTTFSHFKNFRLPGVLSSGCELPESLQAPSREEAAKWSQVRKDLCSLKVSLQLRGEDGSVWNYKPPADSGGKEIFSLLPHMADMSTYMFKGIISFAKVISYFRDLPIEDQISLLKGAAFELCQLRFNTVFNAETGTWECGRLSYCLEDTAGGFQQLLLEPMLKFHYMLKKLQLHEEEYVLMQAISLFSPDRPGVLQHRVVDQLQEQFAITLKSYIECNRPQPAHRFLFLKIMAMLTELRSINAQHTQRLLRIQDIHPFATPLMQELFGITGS
Method in brief: (§1)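 DPX2 cells stably carrying human PXR (NR1I2) and a luciferase reporter under two human CYP3A4 promoters. Cells were seeded, treated 24 h later with six compound concentrations in duplicate wells, then incubated 24 h more. Viable cells were counted by a fluorescent cytotoxicity read in the same wells, then luciferase (ONE-Glo) was read. Fold activation is relative to DMSO vehicle-treated cells.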

[2] = biological target: T1, PXR (NR1I2); CYP3A4 gene expression; test: Activation of human PXR expressed in human DPX2 cells assessed as induction of CYP3A4 gene expression at 1 uM measured after 24 hrs by luciferase reporter gene assay relative to control; assay type: cell-based; conditions: DPX2 cells expressing human PXR, read-out: FC; method in brief: as §1
[3] = biological target: T2, Nuclear receptor subfamily 1 group I member 2 (Homo sapiens, UniProt O75469); test: Activation of human PXR expressed in human DPX2 cells assessed as induction of CYP3A4 gene expression at 10 uM measured after 24 hrs by luciferase reporter gene assay relative to rifampicin; assay type: cell-based; conditions: dpx2, 24 h
T2 sequence (O75469 whole entry): T1 sequence (O75469 whole entry)
Method in brief: (§2)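 PXR reporter run in stable DPX2 cells expressing human PXR with a luciferase reporter linked to two human CYP3A4 promoters. Compound (six concentrations, duplicate wells) was added 24 h after seeding, with a further 24 h incubation. Viability was read first, then luciferase in the same wells. Rifampicin was the reference at seven concentrations; activation is given as % of rifampicin response, with rifampicin at 10 μM.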

[4] = biological target: T2, Nuclear receptor subfamily 1 group I member 2; test: Activation of human PXR expressed in human DPX2 cells assessed as induction of CYP3A4 gene expression at 4 uM measured after 24 hrs by luciferase reporter gene assay relative to rifampicin; assay type: cell-based; conditions: dpx2, 24 h; method in brief: as §2
[5] = biological target: T2, Nuclear receptor subfamily 1 group I member 2; test: Activation of human PXR expressed in human DPX2 cells assessed as induction of CYP3A4 gene expression at 40 uM measured after 24 hrs by luciferase reporter gene assay relative to rifampicin; assay type: cell-based; conditions: dpx2, 24 h; method in brief: as §2
[6] = biological target: T1, PXR (NR1I2); CYP3A4 gene expression; test: Activation of human PXR expressed in human DPX2 cells assessed as induction of CYP3A4 gene expression at 10 uM measured after 24 hrs by luciferase reporter gene assay relative to control; assay type: cell-based; conditions: DPX2 cells expressing human PXR, read-out: FC; method in brief: as §1
[7] = biological target: T2, Nuclear receptor subfamily 1 group I member 2; test: Activation of human PXR expressed in human DPX2 cells assessed as induction of CYP3A4 gene expression at 1 uM measured after 24 hrs by luciferase reporter gene assay relative to rifampicin; assay type: cell-based; conditions: dpx2, 24 h; method in brief: as §2
[8] = biological target: T1, PXR (NR1I2); CYP3A4 gene expression; test: Activation of human PXR expressed in human DPX2 cells assessed as induction of CYP3A4 gene expression at 0.1 uM measured after 24 hrs by luciferase reporter gene assay relative to control; assay type: cell-based; conditions: DPX2 cells expressing human PXR, read-out: FC; method in brief: as §1
[9] = biological target: T1, PXR (NR1I2); CYP3A4 gene expression; test: Activation of human PXR expressed in human DPX2 cells assessed as induction of CYP3A4 gene expression at 40 uM measured after 24 hrs by luciferase reporter gene assay relative to control; assay type: cell-based; conditions: DPX2 cells expressing human PXR, read-out: FC; method in brief: as §1
[10] = biological target: T1, PXR (NR1I2); CYP3A4 gene expression; test: Activation of human PXR expressed in human DPX2 cells assessed as induction of CYP3A4 gene expression at 0.4 uM measured after 24 hrs by luciferase reporter gene assay relative to control; assay type: cell-based; conditions: DPX2 cells expressing human PXR, read-out: FC; method in brief: as §1
[11] = biological target: T2, Nuclear receptor subfamily 1 group I member 2; test: Activation of human PXR expressed in human DPX2 cells assessed as induction of CYP3A4 gene expression at 0.4 uM measured after 24 hrs by luciferase reporter gene assay relative to rifampicin; assay type: cell-based; conditions: dpx2, 24 h; method in brief: as §2
[12] = biological target: T2, Nuclear receptor subfamily 1 group I member 2; test: Activation of human PXR expressed in human DPX2 cells assessed as induction of CYP3A4 gene expression at 0.1 uM measured after 24 hrs by luciferase reporter gene assay relative to rifampicin; assay type: cell-based; conditions: dpx2, 24 h; method in brief: as §2

Sequence of Beta-secretase 1 (P56817 whole entry): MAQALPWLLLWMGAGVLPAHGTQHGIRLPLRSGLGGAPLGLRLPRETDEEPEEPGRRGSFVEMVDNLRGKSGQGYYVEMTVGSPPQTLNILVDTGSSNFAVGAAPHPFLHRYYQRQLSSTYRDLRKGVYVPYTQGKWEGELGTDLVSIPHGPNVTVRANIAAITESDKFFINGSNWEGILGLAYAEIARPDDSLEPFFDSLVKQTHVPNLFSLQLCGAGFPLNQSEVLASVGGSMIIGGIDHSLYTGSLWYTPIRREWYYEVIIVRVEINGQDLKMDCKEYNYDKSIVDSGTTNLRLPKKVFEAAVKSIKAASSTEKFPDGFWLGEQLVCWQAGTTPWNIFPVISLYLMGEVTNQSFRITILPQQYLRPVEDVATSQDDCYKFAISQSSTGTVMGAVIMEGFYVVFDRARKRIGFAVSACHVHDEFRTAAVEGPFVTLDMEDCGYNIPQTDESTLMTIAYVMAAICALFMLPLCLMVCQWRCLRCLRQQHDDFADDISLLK

Row | IC50 (Beta-secretase 1) | fold induction at 24 h, 4 µM [1] | fold induction at 24 h, 1 µM [2] | Activity [3] | Activity [4] | Activity [5] | fold induction at 24 h, 10 µM [6] | Activity [7] | fold induction at 24 h, 0.1 µM [8] | fold induction at 24 h, 40 µM [9] | fold induction at 24 h, 0.4 µM [10] | Activity [11] | Activity [12] | SMILES
1 | 82 µM |  |  |  |  |  |  |  |  |  |  |  |  | CC[C@]1(C)CCC2=C1CC[C@H]1[C@H]2C[C@@H](Cl)C2=C[C@@H](O)[C@@H]3C[C@@]21C(=O)O3
2 |  | 1.2 | 1.2 | 6% | 2% | 28% | 1.6 | 2% | 1.3 | 3.7 | 1.4 | 4% | 3% | C/C=C1\CC[C@H]2[C@@H]3CC=C4[C@@H](O)[C@@H](O)[C@@H]5C[C@]4(C(=O)O5)[C@H]3CC[C@]12C

Reference: ChEMBL document CHEMBL3853281, “Pregnane-10,2-carbolactones from a Hawaiian Marine Sponge in the Genus Myrmekioderma” (J Nat Prod, 2016)
